# Laboratory results published in paper PMC5991896 (Biochimie Open, 2017).
# Molecular target: T1, fucolectin-related protein (FRP) (Streptococcus pneumoniae, UniProt A0A0H2US34)
# T1 sequence (A0A0H2US34 1-1038): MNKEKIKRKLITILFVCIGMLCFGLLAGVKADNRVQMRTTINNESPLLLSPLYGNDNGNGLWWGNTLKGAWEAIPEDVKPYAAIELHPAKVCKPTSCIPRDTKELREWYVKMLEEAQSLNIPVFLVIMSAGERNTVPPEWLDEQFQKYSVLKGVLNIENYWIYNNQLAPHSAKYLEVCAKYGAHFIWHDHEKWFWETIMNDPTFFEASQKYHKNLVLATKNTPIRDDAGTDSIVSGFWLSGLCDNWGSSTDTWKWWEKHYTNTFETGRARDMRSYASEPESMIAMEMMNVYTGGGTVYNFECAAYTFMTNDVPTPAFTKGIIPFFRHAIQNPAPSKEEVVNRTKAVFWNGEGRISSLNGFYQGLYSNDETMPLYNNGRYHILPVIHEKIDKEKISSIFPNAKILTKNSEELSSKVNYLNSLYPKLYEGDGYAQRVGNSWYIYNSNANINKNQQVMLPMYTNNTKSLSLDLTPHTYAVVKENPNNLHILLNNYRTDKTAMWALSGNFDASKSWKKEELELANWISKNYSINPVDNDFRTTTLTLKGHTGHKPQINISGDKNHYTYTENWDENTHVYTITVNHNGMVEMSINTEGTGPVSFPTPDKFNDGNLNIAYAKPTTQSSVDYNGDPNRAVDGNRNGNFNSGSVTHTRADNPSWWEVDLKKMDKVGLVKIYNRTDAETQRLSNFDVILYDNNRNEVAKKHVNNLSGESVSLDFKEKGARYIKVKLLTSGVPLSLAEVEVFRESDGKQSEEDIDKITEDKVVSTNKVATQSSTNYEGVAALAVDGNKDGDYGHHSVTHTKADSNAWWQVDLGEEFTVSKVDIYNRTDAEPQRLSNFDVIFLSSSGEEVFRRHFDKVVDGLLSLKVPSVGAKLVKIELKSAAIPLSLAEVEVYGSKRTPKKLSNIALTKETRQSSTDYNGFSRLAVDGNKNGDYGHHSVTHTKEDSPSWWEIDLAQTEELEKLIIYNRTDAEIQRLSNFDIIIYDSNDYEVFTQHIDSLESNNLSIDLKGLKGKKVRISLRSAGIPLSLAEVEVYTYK
# Assay: enzyme-linked lectinosorbent inhibition assay
# Assay type: binding
# Conditions: TBS-T pH 7.35, 20 °C; no metal needed; ratio from amounts giving 50% inhibition
# In short: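 Recombinant SP2159 FRP expressed in E. coli and biotinylated. Wells coated at 4 °C with 10 μg human ovarian cyst phenol-insoluble glycoprotein bearing H Fucα1→2Gal and Fucα1→3/4GlcNAc glycotopes. Twofold serially diluted saccharide was mixed with an equal volume of fixed FRP for 1 h at 20 °C. TBS-T served as diluent and wash. The nmole/well giving 50% inhibition versus no inhibitor was read from the inhibition curve.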
row,SMILES,Molar Relative Potency / LFuc as 1.0
1,"C[C@@H]1O[C@H](Oc2ccc([N+](=O)[O-])cc2)[C@@H](O)[C@H](O)[C@@H]1O [compound 1, p-Nitrophenyl-β-LFuc]",69.1 relative to LFuc = 1.0
2,"C[C@@H]1O[C@@H](Oc2ccc([N+](=O)[O-])cc2)[C@@H](O)[C@H](O)[C@@H]1O [compound 2, p-Nitrophenyl-α-LFuc]",34.5 relative to LFuc = 1.0
3,"CO[C@H]1O[C@@H](C)[C@@H](O)[C@@H](O)[C@@H]1O [compound 3, Methyl-β-LFuc]",21.9 relative to LFuc = 1.0
4,"C[C@@H]1O[C@@H](O[C@H]2[C@H](O[C@H]3[C@H](O[C@@H]4O[C@@H](C)[C@@H](O)[C@@H](O)[C@@H]4O)[C@@H](O)C(O)O[C@@H]3CO)O[C@H](CO)[C@H](O)[C@@H]2O)[C@@H](O)[C@H](O)[C@@H]1O (stereo partly drawn) [compound 4, LFucα1→2Galβ1→4[LFucα1→3]Glc]",5.7 relative to LFuc = 1.0
5,"CO[C@@H]1O[C@@H](C)[C@@H](O)[C@@H](O)[C@@H]1O [compound 5, Methyl-α-LFuc]",4.4 relative to LFuc = 1.0

# Continued, values first:
row,Molar Relative Potency / LFuc as 1.0,SMILES
1,4.4 relative to LFuc = 1.0,"OC[C@@H]1OC(O)[C@@H](O)[C@H](O)[C@@H]1O (stereo partly drawn) [compound 6, LGal]"
2,1.8 relative to LFuc = 1.0,"CC(=O)N[C@H]1[C@H](O[C@H]2[C@@H](O)[C@@H](CO)O[C@@H](O[C@H]3[C@H](O)[C@@H](O)C(O)O[C@@H]3CO)[C@@H]2O)O[C@H](CO)[C@@H](O[C@@H]2O[C@@H](C)[C@@H](O)[C@@H](O)[C@@H]2O)[C@@H]1O[C@@H]1O[C@H](CO)[C@H](O)[C@H](O)[C@H]1O[C@@H]1O[C@@H](C)[C@@H](O)[C@@H](O)[C@@H]1O (stereo partly drawn) [compound 7, LFucα1→2Galβ1→3[LFucα1→4]GlcNAcβ1→3Gal β1→4Glc]"
3,0.7 relative to LFuc = 1.0,"C[C@@H]1O[C@@H](O[C@H]2C(O)O[C@H](CO)[C@H](O)[C@@H]2O)[C@@H](O)[C@H](O)[C@@H]1O (stereo partly drawn) [compound 9, LFucα1→2Gal]"
4,0.09 relative to LFuc = 1.0,"OC1OC[C@@H](O)[C@@H](O)[C@@H]1O (stereo partly drawn) [compound 10, DAra]"
